Measurements as given in paper PMC4407950 (Journal of Clinical Pharmacology, 2014).
Like-named read-outs stand apart in the source and are kept apart here.

How the values were obtained:
[1] = cited from earlier work
[2] = in the absence of added supplement; cited from earlier work
[3] = assay type: in vivo, human; details: for AUC(0–∞), ratio of geometric least-squares means (90% confidence interval) / C24, ratio of geometric least-squares means (90% confidence interval) / Cmax, ratio of geometric least-squares means (90% confidence interval) / reduction of plasma dolutegravir AUC(0–∞) / reduction of plasma dolutegravir C24 / reduction of plasma dolutegravir Cmax: fasted; for Tmax: human, plasma, oral, median (range)
Outline: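 Healthy adults were randomized to 2 cohorts of 4 treatments: test compound 50 mg single dose fasted, then with calcium supplement (1,200 mg) or iron supplement (324 mg) fasted, with a ~30% fat meal, or 2 h before the supplement fasted. Washout was ≥7 days. K2EDTA plasma was sampled predose to 48 h. Noncompartmental parameters were log-transformed and fitted by mixed model, giving geometric LS mean ratios with 90% CI.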

Safety evaluation = assay type: in vivo, human; details: for subjects who experienced AEs: six subjects
Outline: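 Subjects were housed from Day −1 to Day 3 of each crossover period. Each period included serum chemistry, hematology, urinalysis, vital signs and 12-lead ECG. Adverse events were monitored through the treatment phase and at follow-up 7–14 days after the last dose.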

[4] = Maalox 2 hours after dolutegravir administration
[5] = concurrent administration of Maximum Strength Maalox, fasted
[6] = Dolutegravir 2 h prior + CC, fasted vs. dolutegravir alone
[7] = Dolutegravir 2 h prior + FF, fasted vs. dolutegravir alone
[8] = Dolutegravir + CC, fasted vs. dolutegravir alone
[9] = Dolutegravir + CC, fed vs. dolutegravir + CC
[10] = Dolutegravir + CC, fed vs. dolutegravir alone
[11] = Dolutegravir + FF, fasted vs. dolutegravir alone
[12] = Dolutegravir + FF, fed vs. dolutegravir + FF
[13] = Dolutegravir + FF, fed vs. dolutegravir alone
[14] = co-administered with calcium carbonate 1,200 mg
[15] = co-administered with ferrous fumarate 324 mg

AUC(0–∞), ratio of geometric least-squares means (90% confidence interval) [3, 6]: 0.94 (0.72, 1.23)
C24, ratio of geometric least-squares means (90% confidence interval) [3, 6]: 0.90 (0.68, 1.19)
Cmax, ratio of geometric least-squares means (90% confidence interval) [3, 6]: 1.00 (0.78, 1.29)
AUC(0–∞), ratio of geometric least-squares means (90% confidence interval) [3, 7]: 0.95 (0.77, 1.15)
C24, ratio of geometric least-squares means (90% confidence interval) [3, 7]: 0.92 (0.74, 1.13)
Cmax, ratio of geometric least-squares means (90% confidence interval) [3, 7]: 0.99 (0.81, 1.21)
AUC(0–∞), ratio of geometric least-squares means (90% confidence interval) [3, 8]: 0.61 (0.47, 0.80)
C24, ratio of geometric least-squares means (90% confidence interval) [3, 8]: 0.61 (0.47, 0.80)
Cmax, ratio of geometric least-squares means (90% confidence interval) [3, 8]: 0.63 (0.50, 0.81)
AUC(0–∞), ratio of geometric least-squares means (90% confidence interval) [3, 9]: 1.78 (1.36, 2.33)
C24, ratio of geometric least-squares means (90% confidence interval) [3, 9]: 1.76 (1.33, 2.33)
Cmax, ratio of geometric least-squares means (90% confidence interval) [3, 9]: 1.70 (1.32, 2.18)
AUC(0–∞), ratio of geometric least-squares means (90% confidence interval) [3, 10]: 1.09 (0.84, 1.43)
C24, ratio of geometric least-squares means (90% confidence interval) [3, 10]: 1.08 (0.81, 1.42)
Cmax, ratio of geometric least-squares means (90% confidence interval) [3, 10]: 1.07 (0.83, 1.38)
AUC(0–∞), ratio of geometric least-squares means (90% confidence interval) [3, 11]: 0.46 (0.38, 0.56)
C24, ratio of geometric least-squares means (90% confidence interval) [3, 11]: 0.44 (0.36, 0.54)
Cmax, ratio of geometric least-squares means (90% confidence interval) [3, 11]: 0.43 (0.35, 0.52)
AUC(0–∞), ratio of geometric least-squares means (90% confidence interval) [3, 12]: 2.14 (1.76, 2.61)
C24, ratio of geometric least-squares means (90% confidence interval) [3, 12]: 2.28 (1.85, 2.81)
Cmax, ratio of geometric least-squares means (90% confidence interval) [3, 12]: 2.41 (1.97, 2.94)
AUC(0–∞), ratio of geometric least-squares means (90% confidence interval) [3, 13]: 0.98 (0.81, 1.20)
C24, ratio of geometric least-squares means (90% confidence interval) [3, 13]: 1.00 (0.81, 1.23)
Cmax, ratio of geometric least-squares means (90% confidence interval) [3, 13]: 1.03 (0.84, 1.26)
reduction of plasma dolutegravir AUC(0–∞) [3, 14]: 39%
reduction of plasma dolutegravir C24 [3, 14]: 39%
reduction of plasma dolutegravir Cmax [3, 14]: 37%
reduction of plasma dolutegravir AUC(0–∞) [3, 15]: 54%
reduction of plasma dolutegravir C24 [3, 15]: 56%
reduction of plasma dolutegravir Cmax [3, 15]: 57%
plasma exposures, dose separation ([3]; dolutegravir fasted 2 hours prior to calcium carbonate or ferrous fumarate): counteracted the effect
plasma exposures, co-administration with supplement and a meal ([3]; dolutegravir with calcium carbonate or ferrous fumarate, fed (moderate-fat meal)): counteracted the effect
Tmax ([3]; dolutegravir 50 mg + calcium carbonate 1,200 mg, fed (moderate-fat meal), n = 11): 3 h
Tmax ([3]; dolutegravir 50 mg + ferrous fumarate 324 mg, fed (moderate-fat meal), n = 10): 3.5 h
increase of dolutegravir AUC by a moderate-fat meal ([3]; in the presence of calcium carbonate): 78%
increase of dolutegravir AUC by a moderate-fat meal ([3]; in the presence of ferrous fumarate): 114%
effect of co-administration on tmax of dolutegravir ([3]; with calcium carbonate or ferrous fumarate): no effect
SMILES: C[C@@H]1CCO[C@H]2Cn3cc(C(=O)NCc4ccc(F)cc4F)c(=O)c(O)c3C(=O)N12 [Dolutegravir]
decrease of dolutegravir mean AUC [1, 4]: 26%
decrease of dolutegravir mean C24 [1, 4]: 30%
decrease of dolutegravir mean Cmax [1, 4]: 18%
effect of omeprazole on dolutegravir exposure ([1]; clinical study in humans): no effect
decrease of dolutegravir mean AUC [1, 5]: 74%
decrease of dolutegravir mean C24 [1, 5]: 74%
decrease of dolutegravir mean Cmax [1, 5]: 72%
increase of dolutegravir AUC by a moderate-fat meal [2]: 41%
subjects who experienced AEs (Safety evaluation; Cohort 1 (calcium carbonate)): 50%
subjects who experienced AEs (Safety evaluation; Cohort 2 (ferrous fumarate)): 50%
severity of all adverse events (Safety evaluation; both cohorts): Grade 1
changes in mean or median hematology or clinical chemistry values (Safety evaluation; human, in vivo): No consistent, treatment-related, or clinically significant changes
changes in vital signs or ECGs (Safety evaluation; human, in vivo): No clinically significant changes
